ChEMBL document CHEMBL1137680, “A class of potent tyrosinase inhibitors: alkylidenethiosemicarbazide compounds” (Eur J Med Chem, 2009)

molecular target: T1, Tyrosinase (Agaricus bisporus, UniProt O42713); test: Inhibition of mushroom tyrosinase
T1 sequence (O42713 whole entry): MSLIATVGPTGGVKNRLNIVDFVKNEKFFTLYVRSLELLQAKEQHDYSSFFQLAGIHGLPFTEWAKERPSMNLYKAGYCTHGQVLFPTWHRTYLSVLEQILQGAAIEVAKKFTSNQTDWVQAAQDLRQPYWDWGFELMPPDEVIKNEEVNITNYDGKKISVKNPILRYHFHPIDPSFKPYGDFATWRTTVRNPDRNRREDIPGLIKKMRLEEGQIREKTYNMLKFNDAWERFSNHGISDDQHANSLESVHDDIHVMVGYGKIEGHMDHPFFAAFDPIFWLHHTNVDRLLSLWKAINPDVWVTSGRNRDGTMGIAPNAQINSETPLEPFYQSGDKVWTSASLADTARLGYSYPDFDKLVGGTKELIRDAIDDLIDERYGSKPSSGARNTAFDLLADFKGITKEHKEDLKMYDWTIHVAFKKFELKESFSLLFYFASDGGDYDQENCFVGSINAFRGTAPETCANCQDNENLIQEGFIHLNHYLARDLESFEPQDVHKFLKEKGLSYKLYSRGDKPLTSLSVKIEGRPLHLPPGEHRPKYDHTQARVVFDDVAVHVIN
How it was run: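 Mushroom tyrosinase diphenolase activity, 30 units (0.2 mg/mL), preincubated 10 min at 25 °C with compound in 50 mM phosphate buffer pH 6.8; compound diluted from DMSO stock. At least eight inhibitor concentrations; IC50 interpolated from dose-response curves.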

Compared with Cc1ccc(C)n1NC(N)=S, NC(=S)N/N=C\C=C\c1ccccc1 is 3.2-fold higher in IC50: 0.85 µM for the first, 2.7 µM for the second.

Going from CC(C)=NNC(N)=S to CC/C(C)=N\NC(N)=S, the IC50 rises from 0.086 µM to 0.28 µM (3.3-fold).

C/C=N\NC(N)=S and CC/C=N\NC(N)=S are within 1.5-fold of each other in IC50: 0.23 µM for the first, 0.2 µM for the second.

Compared with CC(C)/C=N\NC(N)=S, C/C=C/C=N\NC(N)=S is 1.6-fold higher in IC50: 0.62 µM for the first, 1 µM for the second.

Compared with NC(=S)NN=C1CCCC1, NC(=S)NN=C1CCCCC1 is 5.6-fold higher in IC50: 0.17 µM for the first, 0.95 µM for the second. The first is the more potent here.

CC(C)=C/C(C)=N\NC(N)=S and NC(=S)N/N=C1\CCCC(=O)C1 are within 1.5-fold of each other in IC50: 11.5 µM for the first, 15.1 µM for the second.
